This is a sample that favours compounds with a hit; in the whole collection about 2.3% have one here.
TRPC4 inh – inhibitors of mouse TRPC4 channel; Q9QUQ5; HEK293 TRPC4beta/mu-opioid, DAMGO-evoked Fluo4 calcium flux; hits give low values; B-score at 10 µM; hit rate 0.39% among 300,000;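 active = B-score over 3 SD under the library average, no early fluorescence shift, positive overall ratio signal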
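Assay system: Stable TRPC4beta/mu-opioid receptor HEK293 cells | Reagent: DAMGO in two steps, submaximal then maximal | Compound dosing: Single concentration per test compound | Signal: Fluo4 Ca2+ flux fluorescence | Evaluation: Per-well B score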
TRPC4 agonist – activators of mouse TRPC4 channel. B-score at 10 µM. Q9QUQ5. HEK293 TRPC4beta/mu-opioid, Fluo4 calcium fluorescence; hits give high values. hit rate 0.49% among 310,000;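 active = B-score above 5 SD of library B-scores, and initial fluorescence ratio not above library mean plus 5 SD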;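 also: positive B-score marks a calcium rise read as TRPC4 activation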
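Assay system – TRPC4beta and mu-opioid receptor HEK293 stable cells · Measured by – Fluo4 fluorescence, kinetic · Schedule – dye loading 45 min room temperature, 110 s kinetic read · Read-out – B-scored integrated calcium fluorescence ratio · Controls – buffer and maximal DAMGO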
TRPC4 potent – TRPC4 (mouse) allosteric potentiation; Q9QUQ5; B-score at 10 µM; AID 2227; hit rate 0.42% among 310,000; HEK293 TRPC4beta/mu-opioid, DAMGO EC20, Fluo-4 Ca2+ flux; hits give high values;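 active = B-score of calcium response area above 5 SD of library B-scores, with initial fluorescence ratio within 5 SD of library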
TRPC6 activator – mouse TRPC6 channel activation; hit rate 0.13% among 310,000; B-score at 10 µM; HEK293-TRPC6 membrane potential dye fluorescence; hits give high values; AID 2550;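 active = B-score of the integrated fluorescence ratio above library mean plus 3 SD, and starting fluorescence ratio within library mean plus 5 SD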;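 also: higher score means more depolarization so channel activation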
TRPC6 inhibitor – blocks the mouse TRPC6 cation channel; Q61143; B-score at 10 µM; HEK293-TRPC6, membrane potential dye, ACh-evoked depolarization; hits give low values; hit rate 1.1% among 310,000; AID 2553;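 active = B-score under library mean minus 3 SD, initial fluorescence not abnormally high, positive integrated signal ratio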;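 also: B-score derived from integrated fluorescence ratio over the kinetic read; more negative B-score means stronger inhibition of depolarization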
Of the large screens only hits and unclear results are named; the others gave an inactive call.

CN1CCN(c2nc3c(c(=O)n(C)c(=O)n3C)n2CC(=O)C23CC4CC(CC(C4)C2)C3)CC1	TRPC4 inh -6
NNC(=O)CCc1ccc(S(=O)(=O)N2CCOCC2)cc1	none
C(=N\N(Cc1ccccc1)c1ccccc1)/c1cccnc1	TRPC4 inh -6
Cc1ccc(S(=O)(=O)Nc2ccc(S(=O)(=O)N3CCOCC3)cc2)cc1[N+](=O)[O-]	none
Cc1ccc(C)c(S(=O)(=O)/N=C2\C=C(NS(=O)(=O)c3ccccc3)C(=O)c3ccccc32)c1	TRPC4 inh -7
Cc1ncc(CN2CCCC(C(=O)Nc3ccc(-n4ccnc4C)cc3)C2)cn1 (stereo not given)	none
CC(=O)OCCc1[nH]c2ccccc2c1C	none
CSCC[C@H](NC(=O)OC(C)(C)C)C(=O)N/N=C/c1cccc2cccnc12	TRPC4 potent 10
CSc1nc(NCc2ccco2)c2c3c(sc2n1)CN(C)CC3	TRPC4 agonist 64 (no result: TRPC4 inh)
Cc1ccc(N/C(N)=N/c2nc(C)cc(C)n2)cc1	none
O=C(NCCCN1CCOCC1)C1CCN(S(=O)(=O)c2c(Cl)cccc2Cl)CC1	TRPC4 potent 15
COc1ccc(Nc2nnc(-c3ccc(C(=O)NCCO)cc3)c3ccccc23)cc1	none
CCN(C(=O)Cn1nc(C)c([N+](=O)[O-])c1C)C1CCS(=O)(=O)C1 (stereo not given)	none
CCOC(=O)CCc1c(C)nc(SCc2ccc(C(=O)O)cc2)c(C#N)c1C	none
O=C(CC1C(=O)NCCN1Cc1ccccc1C(F)(F)F)NCCc1ccccn1 (stereo not given)	TRPC4 agonist 116
CCN(CC)CCCNC(=O)c1cc2nc(-c3ccccc3)cc(C(F)(F)F)n2n1	TRPC4 potent 11
FC(F)(F)c1ccnc(N2CCN(Cc3cnc(-c4ccccc4)[nH]3)CC2)c1	TRPC4 inh -7
CCOC(=O)/C(C#N)=C/c1c(N2CCN(c3ccc(OC)cc3)CC2)nc2c(C)cccn2c1=O	TRPC4 potent 11
CCCCCCCCCCOC(=O)Cn1c(COc2ccccc2C)[n+](C)c2ccccc21	TRPC4 inh -6
O=S(=O)(Cc1ccccc1)N1CCC(c2nc(-c3cccs3)no2)CC1	TRPC4 potent 17
CCN1CCN(C(CNS(=O)(=O)c2ccccc2)c2ccccc2)CC1 (stereo not given)	none
CC1CC(C)CN(C(=O)CSc2nc(N)cc(=O)[nH]2)C1 (stereo not given)	none
Cc1ccc(Cl)cc1N1CCN(Cc2nc3ccsc3c(=O)[nH]2)CC1	TRPC4 potent 28
CC/C(=N/NC(=O)c1ccccc1O)c1c(C)[nH]n(-c2ccccc2)c1=O	none
COc1cc2c(cc1OC)C(c1ccc(-c3ccc(Cl)cc3Cl)o1)=NCC2	none
CC(=O)c1c(O)c(C)c(O)c2c1OC1=CC(=O)C(C(C)=O)C(=O)[C@@]12C (stereo not given in full)	TRPC4 inh -6, TRPC4 agonist 90
COc1cccc(OCCOCCNCCO)c1	TRPC4 agonist 89
CCOC(=O)Cn1c(=O)oc2cc(S(=O)(=O)N3CCC(N4CCCCC4)CC3)ccc21	TRPC4 potent 11
Cc1sc2ncnc(NCC(C)(C)N3CCOCC3)c2c1C	TRPC4 agonist 162
Cc1ccccc1COCCN1CCN(S(=O)(=O)c2ccccc2)CCC1=O	none
CC(C)c1c(C(=O)N/N=C/c2ccc(C(F)(F)F)cc2)nnn1-c1nonc1N	none
CC(=O)Nc1ccc(CN2CCCC(C(=O)c3ccc(C(F)(F)F)cc3)C2)cc1 (stereo not given)	TRPC4 agonist 234
CC12CCC(C(=O)NC3CCCCC3)([C@H](Br)C1=O)C2(C)C (stereo not given in full)	none
OCCNCc1cc(Br)ccc1OCc1ccc(F)cc1	TRPC4 inh -6
Cc1cc(Cl)ccc1OCC(=O)NNC(=O)c1cccnc1	none
O=C(O)C[C@H](O)C[C@H](O)/C=C/c1c(C2CC2)nc2ccccc2c1-c1ccc(F)cc1	none

Bioassay records as filed in PubChem.
